Results as given in paper PMC7486978 (Molecular pharmaceutics, 2019).
Bridge positions count the residues as written; N and C are the ends. Peptide text beside a SMILES is read from it. * marks the point of attachment. NOTA(2S-Bn(4-NHCS)) = O=C(O)CN1CCN(CC(=O)O)C[C@H](Cc2ccc(NC(=S)*)cc2)N(CC(=O)O)CC1

What was measured:
MCF-7 xenograft mice = experiment: in vivo; format: in vivo, BALB/c nude mice; details: for tumor uptake (biodistribution): no blocking, mean ± SD
[1] = tested on: MDA-MB-231 tumor xenograft; experiment: Small-animal PET/CT imaging, ROI tumor uptake; format: in vivo, BALB/c nude mice; details: MDA-MB-231 xenograft, 30 min p.i., 6.5–9 MBq; n = 4
MX-1 tumor xenograft = experiment: Small-animal PET/CT imaging, ROI tumor uptake; format: in vivo, BALB/c nude mice; details: MX-1 xenograft, 30 min p.i., 6.5–9 MBq; n = 4
MCF-7 cells = experiment: In vitro cell uptake and blocking study; format: cell-based, human; details: 100 times excess (100 pmol) nonradioactive RGD, NGR, RGD+NGR or NGR-RGD 15 min in advance; 2 h at 37 °C
[2] = tested on: MDA-MB-231 xenograft mice; experiment: Post-imaging biodistribution; format: in vivo, BALB/c nude mice; details: 1 h p.i., mean ± SD, n = 4
Procedure, shortened: (§1)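 Female BALB/c nude mice were injected s.c. in the right shoulder with 1.0 × 10⁷ cells (MDA-MB-231/MDA-MB-468 grown in L-15 without CO₂; MX-1 in high-glucose DMEM, 10% FBS, 5% CO₂). They were used at tumor size 0.8–1.0 cm and given ⁶⁸Ga-labelled test compound (6.5–9 MBq, 125 μL) by tail vein. PET/CT under 2.0% isoflurane ran at 30 min. Mice were euthanized at 1 h; tissues weighed, γ-counted, decay-corrected %ID/g, mean ± SD.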

[3] = tested on: MDA-MB-468 xenograft mice; experiment: Post-imaging biodistribution; format: in vivo, BALB/c nude mice; details: 1 h p.i., mean ± SD, n = 4
Procedure, shortened: as §1

MX-1 xenograft mice = experiment: Post-imaging biodistribution; format: in vivo, BALB/c nude mice; details: 1 h p.i., mean ± SD, n = 4
Procedure, shortened: as §1

[4] = tested on: MDA-MB-468 tumor xenograft; experiment: Small-animal PET/CT imaging, ROI tumor uptake; format: in vivo, BALB/c nude mice; details: MDA-MB-468 xenograft, 30 min p.i., 6.5–9 MBq; n = 4
[5] = In vitro stability in PBS; format: physicochemical; details: PBS pH 7.4, 37 °C, 2 h, 14.8 MBq; analytical radio-HPLC
Procedure, shortened: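 ⁶⁸Ga-labelled test compound was prepared by heating precursor with [⁶⁸Ga]GaCl₃ in sodium acetate buffer (final pH about 4.0) at 90 °C for 5 min and used unpurified. Tracer (14.8 MBq) was held in PBS pH 7.4 at 37 °C for 2 h.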

MCF-7 tumor xenograft = experiment: Small-animal PET/CT imaging, ROI tumor uptake; format: in vivo, BALB/c nude mice; details: MCF-7 xenograft, 30 min p.i., n = 4
in vivo = format: in vivo, BALB/c nude mice; details: female, BALB/c nude, mouse, in vivo, total radioactivity
[6] = MCF-7 xenograft mice, 1 h p.i., n = 4

Molecule	tumor uptake (biodistribution), blocked with NGR-RGD (MCF-7 xenograft mice; MCF-7 xenograft mice, 1 h p.i., coinjection of excess unlabeled NGR-RGD, n = 4)	tumor uptake (biodistribution), blocked with NGR (MCF-7 xenograft mice; MCF-7 xenograft mice, 1 h p.i., coinjection of excess unlabeled NGR, n = 4)	tumor uptake (biodistribution), blocked with RGD+NGR (MCF-7 xenograft mice; MCF-7 xenograft mice, 1 h p.i., coinjection of excess unlabeled RGD+NGR, n = 4)	tumor uptake (biodistribution), blocked with RGD (MCF-7 xenograft mice; MCF-7 xenograft mice, 1 h p.i., coinjection of excess unlabeled RGD, n = 4)	tumor uptake (biodistribution) (MCF-7 xenograft mice; [6])	accumulation in the kidneys (biodistribution) (MCF-7 xenograft mice; mouse, in vivo, 1 h)	tumor uptake (PET ROI) [1]	tumor uptake (PET ROI) (MX-1 tumor xenograft)	uptake by MCF-7 cells when pretreated with excess of blocking agents (MCF-7 cells)	tumor uptake (biodistribution) [2]	tumor uptake (biodistribution) [3]	tumor uptake (biodistribution) (MX-1 xenograft mice)	tumor uptake (PET ROI) [4]	proportion of the intact tracer [5]	tumor uptake (PET ROI), blocked by NGR (MCF-7 tumor xenograft; coinjected unlabeled NGR 20 mg/kg)	tumor uptake (PET ROI), blocked by NGR-RGD (MCF-7 tumor xenograft; coinjected unlabeled NGR-RGD 20 mg/kg)	tumor uptake (PET ROI), blocked by RGD (MCF-7 tumor xenograft; coinjected unlabeled RGD 20 mg/kg)	tumor uptake (PET ROI), blocked by RGD+NGR (MCF-7 tumor xenograft; coinjected unlabeled RGD+NGR 20 mg/kg)	tumor uptake (PET ROI) (MCF-7 tumor xenograft; comparison of tumor types (Figure 5B))	tissue uptake at 1 h (in vivo)
c(RGDyK)-PEG4-NOTA-click-PEG4-c(CNGRC) (bicyclic or more) [^68Ga-NGR-RGD]	0.16 ± 0.04 %ID/g	0.67 ± 0.02 %ID/g	0.20 ± 0.07 %ID/g	0.17 ± 0.04 %ID/g	1.02 ± 0.16 %ID/g	2.52 ± 0.30 %ID/g	1.04 ± 0.06 %ID/g	0.41 ± 0.08 %ID/g	decreased significantly	0.53 ± 0.05 %ID/g	0.28 ± 0.04 %ID/g	0.20 ± 0.03 %ID/g	0.76 ± 0.10 %ID/g	exceeded 95%	0.80 ± 0.03 %ID/g	0.28 ± 0.06 %ID/g	0.37 ± 0.05 % ID/g	0.31 ± 0.03 %ID/g	1.03 ± 0.08 %ID/g	
N=C(N)NCCC[C@@H]1NC(=O)CNC(=O)[C@H](CC(N)=O)NC(=O)[C@H](CCCCNC(=S)Nc2ccc(C[C@H]3CN(CC(=O)O)CCN(CC(=O)O)CCN3CC(=O)O)cc2)NC(=O)CC[C@@H](C(N)=O)NC1=O [^68Ga-NGR, metal not drawn, reference compound] (K(NOTA(2S-Bn(4-NHCS)))NGRE-NH2; lactam N-5; C-terminus assumed)					0.14 ± 0.04 %ID/g															0.87 ± 0.04 %ID/g
